Data as given in ChEMBL document CHEMBL2429794, “Tuning the antibacterial activity of amphiphilic neamine derivatives and comparison to paromamine homologues” (J Med Chem, 2013).
≈ marks a conversion by molar mass, not a printed value.

Legend:
[1] = system: Escherichia coli; experiment: Antibacterial activity against Escherichia coli L58058.1 expressing ANT2''-1A after 24 hrs by geometric microdilution method; type: functional
[2] = system: Staphylococcus aureus; experiment: microbe, parasite or virus in culture; conditions: ATCC 25923, 24 h
[3] = system: Escherichia coli; experiment: Antibacterial activity against Escherichia coli PAZ505H8101 expressing AAC6'-1B after 24 hrs by geometric microdilution method; type: functional
[4] = system: Staphylococcus aureus; experiment: Antibacterial activity against vancomycin-resistant Staphylococcus aureus VRS2 after 24 hrs by geometric microdilution method; type: functional
Outline: (§1)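 Broth cultures were incubated in plates at 37 °C, and growth was read as absorbance at 650 nm after 1, 4, 7 and 24 h. Ampicillin (16 mg/L) was the positive control and DMSO the negative control. Each MIC (μg/mL) is the average of at least three determinations.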

[5] = system: Staphylococcus aureus; experiment: Antibacterial activity against Staphylococcus aureus expressing aminoglycoside-3'-O-phosphoryltransferase after 24 hrs by geometric microdilution method; type: functional; outline: as §1
[6] = system: Staphylococcus aureus; experiment: Antibacterial activity against Staphylococcus aureus expressing aminoglycoside-6'-N-acetyltransferase/2''-O-phosphoryltransferase after 24 hrs by geometric microdilution method; type: functional; outline: as §1
[7] = system: Escherichia coli; experiment: microbe, parasite or virus in culture; conditions: ATCC 25922, 24 h
[8] = system: Staphylococcus aureus; experiment: Antibacterial activity against 14- and 15-membered macrolide-resistant Staphylococcus aureus expressing MsrA efflux pump after 24 hrs by geometric microdilution method; type: functional; outline: as §1
[9] = system: Pseudomonas aeruginosa; experiment: Antibacterial activity against Pseudomonas aeruginosa ATCC 27853 after 24 hrs by geometric microdilution method; type: functional
[10] = system: Staphylococcus aureus; experiment: Antibacterial activity against fluoroquinolone-resistant Staphylococcus aureus 1199B expressing NorA efflux pump after 24 hrs by geometric microdilution method; type: functional; outline: as §1
[11] = system: Pseudomonas aeruginosa; experiment: Antibacterial activity against Pseudomonas aeruginosa PA22 (PT629) expressing MexXY after 24 hrs by geometric microdilution method; type: functional
[12] = system: Staphylococcus aureus; experiment: Antibacterial activity against Staphylococcus aureus expressing aminoglycoside-[…] after 24 hrs by geometric microdilution method; type: functional; outline: as §1
[13] = system: Staphylococcus aureus; experiment: Antibacterial activity against healthcare-acquired methicillin-resistant Staphylococcus aureus ATCC 33592 after 24 hrs by geometric microdilution method; type: functional; outline: as §1
[14] = system: Pseudomonas aeruginosa; experiment: Antibacterial activity against Pseudomonas aeruginosa F03 expressing AAC6'-2A after 24 hrs by geometric microdilution method; type: functional
[15] = system: Acinetobacter lwoffii; experiment: Antibacterial activity against Acinetobacter lwoffii AI.88-483 expressing APH3'-6A after 24 hrs by geometric microdilution method; type: functional
[16] = system: Acinetobacter lwoffii; experiment: Antibacterial activity against Acinetobacter lwoffii ATCC 17925 after 24 hrs by geometric microdilution method; type: functional; conditions: ATCC 17925, 24 h
[17] = system: Klebsiella pneumoniae; experiment: Antibacterial activity against Klebsiella pneumoniae ATCC 700603 after 24 hrs by geometric microdilution method; type: functional

Compound	MIC ([1]; L58058.1, 24 h) [µg/mL]	MIC [2] [µg/mL]	MIC ([3]; PAZ505H8101, 24 h) [µg/mL]	MIC ([4]; VRS2, 24 h) [µg/mL]	MIC [5] [µg/mL]	MIC [6] [µg/mL]	MIC [7] [µg/mL]	MIC [8] [µg/mL]	MIC ([9]; ATCC 27853, 24 h) [µg/mL]	MIC [10] [µg/mL]	MIC [11] [µg/mL]	MIC [12] [µg/mL]	MIC ([13]; ATCC 33592, 24 h) [µg/mL]	MIC ([14]; F03, 24 h) [µg/mL]	MIC ([15]; AI.88-483, 24 h) [µg/mL]	MIC [16] [µg/mL]	MIC ([17]; ATCC 700603, 24 h) [µg/mL]	also measured
NC[C@H]1O[C@H](O[C@H]2[C@H](O)[C@@H](OCCCCc3ccc4ccccc4c3)[C@H](N)C[C@@H]2N)[C@H](N)[C@@H](OCCCCc2ccc3ccccc3c2)[C@@H]1OCCCCc1ccc2ccccc2c1	> 128	> 128	128 (≈ 147 µM)	> 128	128 (≈ 147 µM)	128 (≈ 147 µM)	128 (≈ 147 µM)	128 (≈ 147 µM)	128 (≈ 147 µM)	> 128	128 (≈ 147 µM)	128 (≈ 147 µM)	> 128	128 (≈ 147 µM)				
N[C@H]1[C@@H](O[C@H]2[C@H](O)[C@@H](OCc3cccc4ccccc34)[C@H](N)C[C@@H]2N)O[C@H](CO)[C@@H](OCc2cccc3ccccc23)[C@@H]1OCc1cccc2ccccc12	16 (≈ 21.5 µM)	2 (≈ 2.69 µM)	16 (≈ 21.5 µM)	32 (≈ 43 µM)	4 (≈ 5.38 µM)	8 (≈ 10.8 µM)	16 (≈ 21.5 µM)	8 (≈ 10.8 µM)	32 (≈ 43 µM)	8 (≈ 10.8 µM)	32 (≈ 43 µM)	16 (≈ 21.5 µM)	32 (≈ 43 µM)	32 (≈ 43 µM)	128 (≈ 172 µM)	1 (≈ 1.34 µM)	128 (≈ 172 µM)	
NC[C@H]1O[C@H](O[C@H]2[C@H](O)[C@@H](OCc3cccc4ccccc34)[C@H](N)C[C@@H]2N)[C@H](N)[C@@H](OCc2cccc3ccccc23)[C@@H]1OCc1cccc2ccccc12	16 (≈ 21.5 µM)	1 (≈ 1.35 µM)	2 (≈ 2.69 µM)	16 (≈ 21.5 µM)	2 (≈ 2.69 µM)	4 (≈ 5.38 µM)	8 (≈ 10.8 µM)	2 (≈ 2.69 µM)	8 (≈ 10.8 µM)	4 (≈ 5.38 µM)	8 (≈ 10.8 µM)	4 (≈ 5.38 µM)	4 (≈ 5.38 µM)	8 (≈ 10.8 µM)	128 (≈ 172 µM)	2 (≈ 2.69 µM)	128 (≈ 172 µM)	
CCCCCCO[C@@H]1[C@@H](N)[C@@H](O[C@H]2[C@H](O)[C@@H](OCCCCCC)[C@H](N)C[C@@H]2N)O[C@H](CN)[C@H]1O	128 (≈ 261 µM)	128 (≈ 261 µM)	128 (≈ 261 µM)	128 (≈ 261 µM)	> 128	> 128	128 (≈ 261 µM)	128 (≈ 261 µM)	> 128	128 (≈ 261 µM)	> 128	> 128	128 (≈ 261 µM)	> 128	> 128	> 128	> 128	
CCCCCCCCCCCCCCCCCCO[C@@H]1[C@@H](N)[C@@H](O[C@H]2[C@H](O)[C@@H](OCCCCCCCCCCCCCCCCCC)[C@H](N)C[C@@H]2N)O[C@H](CN)[C@H]1O	> 128	> 128	> 128	> 128	128 (≈ 155 µM)	256 (≈ 309 µM)	> 128	> 128	> 128	> 128	> 128	256 (≈ 309 µM)	> 128	> 128				
GENTAMICIN											4							MIC [1]: 64 µg/mL; MIC [3]: 1 µg/mL; MIC [4]: 32 µg/mL; MIC [15]: 4 µg/mL; MIC [9]: 1 µg/mL; MIC [17]: 8 µg/mL; MIC [13]: 1 µg/mL; MIC [14]: > 128 µg/mL
NCC[C@H](O)C(=O)N[C@@H]1C[C@H](N)[C@@H](O[C@H]2O[C@H](CN)[C@@H](O)[C@H](O)[C@H]2O)[C@H](O)[C@H]1O[C@H]1O[C@H](CO)[C@@H](O)[C@H](N)[C@H]1O [AMIKACIN]	2 (≈ 3.42 µM)		64 (≈ 109 µM)				4 (≈ 6.83 µM)		2 (≈ 3.42 µM)		8 (≈ 13.7 µM)			4 (≈ 6.83 µM)	> 128	0.5 (≈ 0.854 µM)	0.5 (≈ 0.854 µM)	
N[C@H]1[C@@H](O[C@H]2[C@H](O)[C@@H](O)[C@H](N)C[C@@H]2N)O[C@H](CO)[C@@H](O)[C@@H]1O [PAROMAMINE]	> 128	32 (≈ 99 µM)	> 128	> 128	> 128	> 128	> 128	> 128	> 128	> 128	> 128	> 128	> 128	> 128				
CCCCCCCCCCCCCCCCCCO[C@@H]1[C@@H](O)[C@H](O[C@H]2O[C@H](CN)[C@@H](O)[C@H](O)[C@H]2N)[C@@H](N)C[C@H]1N		> 128			> 256	> 256				> 256		> 256	> 128					
